# Experimental data reported in ChEMBL document CHEMBL5329156, “Discovery and development of novel substituted monohydrazides as potent antifungal agents” (RSC Med Chem, 2023).
# Active and inactive are the calls of the source. No cut-off for these calls is given here.
# Experiments:
# [1] = test system: Candida albicans; assay: Antifungal activity against Candida albicans ATCC 10231 assessed as fungal growth inhibition by double dilution method; assay type: functional
# Outline: (§1)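 Broth microdilution after CLSI M27-A3/M38-A2 with minor changes. Single colony grown overnight in YPD at 35 °C, 200 rpm. Compound final range 0.06-31.3 µg/mL; incubated 48 h at 35 °C.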
# [2] = test system: Candida albicans; assay: Antifungal activity against Candida albicans ATCC 64124 assessed as fungal growth inhibition by double dilution method; assay type: functional
# Outline: (§2)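 Broth microdilution after CLSI M27-A3/M38-A2 with minor modifications. A single colony was grown overnight in YPD at 35 °C with shaking at 200 rpm. Cells were mixed 1:1 with compound (final 0.06-31.3 µg/mL, from DMSO stocks) and incubated 48 h at 35 °C.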
# [3] = test system: Candida albicans; assay: Antifungal activity against itraconazole/fluconazole susceptible Candida albicans ATCC MYA-2876 assessed as fungal growth inhibition by double dilution method; assay type: functional; outline: as §2
# [4] = test system: Candida albicans; assay: Antifungal activity against itraconazole/fluconazole resistant Candida albicans ATCC 90819 assessed as fungal growth inhibition by double dilution method; assay type: functional; outline: as §2
# [5] = test system: Candida albicans; assay: Antifungal activity against itraconazole/fluconazole susceptible Candida albicans ATCC MYA-2310 assessed as fungal growth inhibition by double dilution method; assay type: functional; outline: as §2
# [6] = test system: Candida albicans; assay: Antifungal activity against itraconazole/fluconazole resistant Candida albicans ATCC MYA-1237 assessed as fungal growth inhibition by double dilution method; assay type: functional; outline: as §2
# [7] = test system: Candida albicans; assay: Antifungal activity against itraconazole/fluconazole resistant Candida albicans ATCC MYA-1003 assessed as fungal growth inhibition by double dilution method; assay type: functional; outline: as §2
# [8] = test system: Nakaseomyces glabratus; assay: Antifungal activity against Candida glabrata ATCC 2001 assessed as fungal growth inhibition by double dilution method; assay type: functional; outline: as §1
# [9] = test system: Pichia kudriavzevii; assay: Antifungal activity against Pichia kudriavzevii ATCC 6258 assessed as fungal growth inhibition by double dilution method; assay type: functional; outline: as §1
# [10] = test system: Nakaseomyces glabratus; assay: Antifungal activity against Candida glabrata ATCC 22019 assessed as fungal growth inhibition by double dilution method; assay type: functional; outline: as §1
# [11] = test system: [Candida] auris; assay: Antifungal activity against Candida auris AR Bank # 0384 assessed as fungal growth inhibition by double dilution method; assay type: functional; details: Candidozyma auris; outline: as §1
# [12] = test system: [Candida] auris; assay: Antifungal activity against Candida auris AR Bank # 0390 assessed as fungal growth inhibition by double dilution method; assay type: functional; details: Candidozyma auris; outline: as §1
# [13] = test system: Cryptococcus neoformans; assay: Antifungal activity against Cryptococcus neoformans ATCC MYA-895 assessed as fungal growth inhibition by double dilution method; assay type: functional; outline: as §1
# [14] = test system: Aspergillus terreus; assay: Antifungal activity against Aspergillus terreus ATCC MYA-3633 assessed as fungal growth inhibition by double dilution method; assay type: functional
# [15] = test system: Aspergillus fumigatus; assay: Antifungal activity against Aspergillus fumigatus NRRL 163 assessed as fungal growth inhibition by double dilution method; assay type: functional
# [16] = test system: Aspergillus flavus; assay: Antifungal activity against Aspergillus flavus ATCC MYA-3631 assessed as fungal growth inhibition by double dilution method; assay type: functional
# [17] = test system: Aspergillus nidulans; assay: Antifungal activity against Aspergillus nidulans ATCC 38163 assessed as fungal growth inhibition by double dilution method; assay type: functional
# [18] = test system: Aspergillus fumigatus; assay: Antifungal activity against Aspergillus fumigatus NRRL 5109 assessed as fungal growth inhibition by double dilution method; assay type: functional
# [19] = test system: Aspergillus fumigatus; assay: Antifungal activity against Aspergillus fumigatus NRRL 6113 assessed as fungal growth inhibition by double dilution method; assay type: functional
# [20] = test system: [Candida] auris; assay: Antifungal activity against Candida auris AR Bank # 381 assessed as fungal growth inhibition by double dilution method; assay type: functional; details: Candidozyma auris; outline: as §1
# [21] = test system: [Candida] auris; assay: Antifungal activity against Candida auris AR Bank # 382 assessed as fungal growth inhibition by double dilution method; assay type: functional; details: Candidozyma auris; outline: as §1
# [22] = test system: [Candida] auris; assay: Antifungal activity against Candida auris AR Bank # 383 assessed as fungal growth inhibition by double dilution method; assay type: functional; details: Candidozyma auris; outline: as §1
# [23] = test system: [Candida] auris; assay: Antifungal activity against Candida auris AR Bank # 384 assessed as fungal growth inhibition by double dilution method; assay type: functional; details: Candidozyma auris; outline: as §1
# [24] = test system: [Candida] auris; assay: Antifungal activity against Candida auris AR Bank # 385 assessed as fungal growth inhibition by double dilution method; assay type: functional; details: Candidozyma auris; outline: as §1
# [25] = test system: [Candida] auris; assay: Antifungal activity against Candida auris AR Bank # 386 assessed as fungal growth inhibition by double dilution method; assay type: functional; details: Candidozyma auris; outline: as §1
# [26] = test system: [Candida] auris; assay: Antifungal activity against Candida auris AR Bank # 387 assessed as fungal growth inhibition by double dilution method; assay type: functional; details: Candidozyma auris; outline: as §1
# [27] = test system: [Candida] auris; assay: Antifungal activity against Candida auris AR Bank # 388 assessed as fungal growth inhibition by double dilution method; assay type: functional; details: Candidozyma auris; outline: as §1
# [28] = test system: [Candida] auris; assay: Antifungal activity against Candida auris AR Bank # 389 assessed as fungal growth inhibition by double dilution method; assay type: functional; details: Candidozyma auris; outline: as §1
# [29] = test system: [Candida] auris; assay: Antifungal activity against Candida auris AR Bank # 390 assessed as fungal growth inhibition by double dilution method; assay type: functional; details: Candidozyma auris; outline: as §1
# [30] = test system: Candida duobushaemulonii; assay: Antifungal activity against Candida duobushaemulonii AR Bank # 391 assessed as fungal growth inhibition by double dilution method; assay type: functional; details: Candidozyma duobushaemuli; outline: as §1
# [31] = test system: Candida duobushaemulonii; assay: Antifungal activity against Candida duobushaemulonii AR Bank # 392 assessed as fungal growth inhibition by double dilution method; assay type: functional; details: Candidozyma duobushaemuli; outline: as §1
# [32] = test system: [Candida] haemuloni; assay: Antifungal activity against Candida haemulonii AR Bank # 393 assessed as fungal growth inhibition by double dilution method; assay type: functional; details: Candidozyma haemuli; outline: as §1
# [33] = test system: Candida duobushaemulonii; assay: Antifungal activity against Candida duobushaemulonii AR Bank # 394 assessed as fungal growth inhibition by double dilution method; assay type: functional; details: Candidozyma duobushaemuli; outline: as §1
# [34] = test system: [Candida] haemuloni; assay: Antifungal activity against Candida haemulonii AR Bank # 395 assessed as fungal growth inhibition by double dilution method; assay type: functional; details: Candidozyma haemuli; outline: as §1
# [35] = test system: Kodamaea ohmeri; assay: Antifungal activity against Kodamaea ohmeri AR Bank # 396 assessed as fungal growth inhibition by double dilution method; assay type: functional; outline: as §1
# [36] = test system: Pichia kudriavzevii; assay: Antifungal activity against Pichia kudriavzevii AR Bank # 397 assessed as fungal growth inhibition by double dilution method; assay type: functional; outline: as §1
# [37] = test system: Clavispora lusitaniae; assay: Antifungal activity against Clavispora lusitaniae AR Bank # 398 assessed as fungal growth inhibition by double dilution method; assay type: functional; outline: as §1
# [38] = test system: Saccharomyces cerevisiae; assay: Antifungal activity against Saccharomyces cerevisiae AR Bank # 399 assessed as fungal growth inhibition by double dilution method; assay type: functional; outline: as §1
# [39] = test system: Saccharomyces cerevisiae; assay: Antifungal activity against Saccharomyces cerevisiae AR Bank # 400 assessed as fungal growth inhibition by double dilution method; assay type: functional; outline: as §1
# [40] = test system: J774.A1; assay: Cytotoxicity against J774A.1 cells assessed as reduction in cell viability at 31.3 microg/ml; assay type: toxicity, cell-based; details: mouse, dose 31.3 µg/ml
# Outline: (§3)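 Cells in DMEM with 10% FBS and 1% Pen/Strep, seeded at 10,000 cells/well and held overnight at 37 °C, 5% CO2. Compounds added at final 31.3-0.12 µg/mL (0.05% DMSO vehicle) for 24 h. Resazurin then added for 6 h; fluorescence read at ex 560/em 590. Triton X-100 1% as positive control; values normalized to vehicle. Run in quadruplicate.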
# [41] = test system: HEK293; assay: Cytotoxicity against human HEK-293 cells assessed as reduction in cell viability at 31.3 microg/ml; assay type: toxicity, cell-based; details: dose 31.3 µg/ml; outline: as §3
# [42] = Cytotoxicity against human HepG2 cells assessed as cell survival at 31.3 microg/ml relative to control; assay type: toxicity, cell-based; details: at 31.3 µg/mL, read-out: Activity; outline: as §3
# [43] = test system: Candida albicans; assay: Antibiofilm activity against Candida albicans ATCC 10231 assessed as reduction in biofilm production at 1.96 to 3.9 microg/ml by biofilm formation assay; assay type: functional, organism-based; details: dose 1.96-3.9 µg/ml
compound,measurement,setting,value
O=C(NNc1cc(F)cc(F)c1)c1ccccn1,MIC,[1],≤ 0.06 µg/mL
same,MIC,[2],0.98 µg/mL
same,MIC,[3],0.98 µg/mL
same,MIC,[4],0.98 µg/mL
same,MIC,[5],0.98 µg/mL
same,MIC,[6],1.95 µg/mL
same,MIC,[7],0.49 µg/mL
same,MIC,[8],7.8 µg/mL
same,MIC,[9],0.24 µg/mL
same,MIC,[10],1.95 µg/mL
same,MIC,[11],0.24 µg/mL
same,MIC,[12],0.49 µg/mL
same,MIC,[13],0.24 µg/mL
same,MIC,[14],0.98 µg/mL
same,MIC,[15],> 31.3 µg/mL
same,MIC,[16],1.95 µg/mL
same,MIC,[17],0.49 µg/mL
same,MIC,[18],> 31.3 µg/mL
same,MIC,[19],31.3 µg/mL
same,MIC,[20],0.98 µg/mL
same,MIC,[21],0.12 µg/mL
same,MIC,[22],0.24 µg/mL
same,MIC,[23],0.98 µg/mL
same,MIC,[24],0.24 µg/mL
same,MIC,[25],≤ 0.06 µg/mL
same,MIC,[26],0.24 µg/mL
same,MIC,[27],0.24 µg/mL
same,MIC,[28],0.24 µg/mL
same,MIC,[29],0.49 µg/mL
same,MIC,[30],0.24 µg/mL
same,MIC,[31],0.49 µg/mL
same,MIC,[32],0.49 µg/mL
same,MIC,[33],0.24 µg/mL
same,MIC,[34],0.24 µg/mL
same,MIC,[35],0.12 µg/mL
same,MIC,[36],0.12 µg/mL
same,MIC,[37],0.49 µg/mL
same,MIC,[38],1.95 µg/mL
same,MIC,[39],0.98 µg/mL
same,Activity,[40],Non-Toxic
same,Activity,[41],Non-Toxic
same,viability at 31.3 microg/ml,[42],89%
same,Activity,[43],inactive
